Measured values reported in ChEMBL document CHEMBL3352699 (J Med Chem, 2014).
≈ marks a conversion by molar mass, not a printed value.

Key:
[1] = molecular target: T1, Pyroglutamylated RF-amide peptide receptor (Homo sapiens, UniProt Q96P65); assay: Inhibition of human GPR103 receptor expressed in CHOK1 cells by IP-1 assay; assay type: cell-based, CHO-K1
T1 sequence (Q96P65 whole entry): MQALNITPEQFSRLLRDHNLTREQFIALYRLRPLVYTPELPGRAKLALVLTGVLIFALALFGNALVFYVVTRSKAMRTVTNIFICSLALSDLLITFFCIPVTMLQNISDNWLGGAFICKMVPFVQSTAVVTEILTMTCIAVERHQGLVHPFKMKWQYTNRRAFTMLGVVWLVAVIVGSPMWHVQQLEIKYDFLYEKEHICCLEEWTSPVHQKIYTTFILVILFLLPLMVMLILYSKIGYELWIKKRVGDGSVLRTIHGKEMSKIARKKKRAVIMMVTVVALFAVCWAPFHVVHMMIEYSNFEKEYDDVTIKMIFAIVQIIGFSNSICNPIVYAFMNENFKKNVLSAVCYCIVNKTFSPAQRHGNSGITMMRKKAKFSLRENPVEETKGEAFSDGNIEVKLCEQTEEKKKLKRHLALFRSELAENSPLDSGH
In short: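 Cryopreserved human QRFP/GPR103 receptor cell line thawed in stimulation buffer, preincubated with compound at 37 °C, 5% CO2, then stimulated with hQRFP43 at EC80 for 50 min at 37 °C. IP-1 read by HTRF (665/620 nm ratio). IC50 mean of N = 2−52 determinations, one to three replicates per concentration; CIR 2.0, MDR 2.8.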

[2] = Octanol-water partition coefficient, log D of the compound at pH 7.4 by shake flask method; assay type: physicochemical
[3] = Intrinsic clearance in human hepatocytes measured per 10^6 cells; assay type: ADME, cell-based, Hepatocyte; conditions: read-out: CLH
In short: (§1)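 Intrinsic clearance corrected for unspecific binding in the incubations. CIR 1.4 for human hepatocytes, 1.7 for human liver microsomes.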

[4] = Intrinsic clearance in human liver microsomes; assay type: ADME; conditions: read-out: CLH; in short: as §1
[5] = Inhibition of mouse GPR103A receptor expressed in CHO cells by IP-1 assay; assay type: cell-based
In short: (§2)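 CHO cells overexpressing mouse GPR103A or GPR103B thawed in stimulation buffer, preincubated with compound at 37 °C, 5% CO2, then stimulated with hQRFP43 at EC80 for 50 min at 37 °C. IP-1 measured by HTRF (665/620 nm ratio).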

[6] = Inhibition of mouse GPR103B receptor expressed in CHO cells by IP-1 assay; assay type: cell-based; in short: as §2
[7] = Solubility of the compound in HBSS buffer at pH 7.4 after 18 hrs by LC/MS/MS analysis; assay type: physicochemical
[8] = molecular target: Sodium channel protein type 5 subunit alpha (Homo sapiens, UniProt Q14524); assay: Inhibition of human Nav1.5 expressed in CHO cells by electrophysiology assay; assay type: cell-based
[9] = molecular target: Potassium voltage-gated channel subfamily E member 1 (Homo sapiens, UniProt P15382); assay: Inhibition of human cardiac slowly activating delayed rectifier K+ channel expressed in CHO cells by electrophysiology assay; assay type: cell-based
[10] = molecular target: T1, Pyroglutamylated RF-amide peptide receptor; assay: Displacement of [125I]QRFP43 from human GPR103 receptor expressed in HEK cells after 90 mins incubation by scintillation counting; assay type: cell-based, HEK293
In short: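 HEK membranes overexpressing human GPR103 incubated with compound and 0.25 nM 125I-hQRFP43 in 50 mM Tris pH 7.4, 1 mM EDTA, 0.1% BSA at 30 °C for 90 min. Bound radioligand separated by vacuum filtration and counted by scintillation. IC50 mean of N = 2−5 determinations, one replicate per concentration; CIR 1.7, MDR 2.1.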

[11] = molecular target: Voltage-gated inwardly rectifying potassium channel KCNH2 (Homo sapiens, UniProt Q12809); assay: Inhibition of human ERG expressed in CHO cells by electrophysiology assay; assay type: cell-based
[12] = molecular target: Cytochrome P450 2D6 (Homo sapiens, UniProt P10635); assay: Inhibition of human CYP2D6 after 20 to 50 mins by high-throughput fluorescence assay; assay type: ADME
[13] = Apparent permeability across apical to basolateral side in human Caco2 cells by LC-MS/MS analysis; assay type: ADME, cell-based; conditions: Caco-2, read-out: permeability
[14] = molecular target: T2, Cytochrome P450 1A2 (Homo sapiens, UniProt P05177); assay: Inhibition of human recombinant CYP1A2 after 20 to 50 mins by high-throughput fluorescence assay; assay type: ADME; conditions: recombinant enzyme
T2 sequence (P05177 whole entry): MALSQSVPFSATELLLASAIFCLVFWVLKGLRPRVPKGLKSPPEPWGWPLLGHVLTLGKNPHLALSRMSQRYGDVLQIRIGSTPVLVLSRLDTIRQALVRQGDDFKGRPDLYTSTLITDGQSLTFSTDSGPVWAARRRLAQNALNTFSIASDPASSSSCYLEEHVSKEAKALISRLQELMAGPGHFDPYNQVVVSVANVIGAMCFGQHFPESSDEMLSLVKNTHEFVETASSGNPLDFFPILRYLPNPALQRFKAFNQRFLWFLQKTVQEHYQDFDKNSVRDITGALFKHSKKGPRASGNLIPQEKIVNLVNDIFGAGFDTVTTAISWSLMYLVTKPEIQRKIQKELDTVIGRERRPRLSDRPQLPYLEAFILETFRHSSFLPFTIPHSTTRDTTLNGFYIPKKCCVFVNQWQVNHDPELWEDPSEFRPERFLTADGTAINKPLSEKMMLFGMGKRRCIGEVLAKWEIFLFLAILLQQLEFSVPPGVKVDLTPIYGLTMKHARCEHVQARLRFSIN

[15] = molecular target: Cytochrome P450 3A4 (Homo sapiens, UniProt P08684); assay: Inhibition of human recombinant CYP3A4 after 20 to 50 mins by high-throughput fluorescence assay; assay type: ADME; conditions: recombinant enzyme
[16] = molecular target: T3, Cytochrome P450 2C8 (Homo sapiens, UniProt P10632); assay: Inhibition of human recombinant CYP2C8 after 20 to 50 mins by high-throughput fluorescence assay; assay type: ADME; conditions: recombinant enzyme
T3 sequence (P10632 whole entry): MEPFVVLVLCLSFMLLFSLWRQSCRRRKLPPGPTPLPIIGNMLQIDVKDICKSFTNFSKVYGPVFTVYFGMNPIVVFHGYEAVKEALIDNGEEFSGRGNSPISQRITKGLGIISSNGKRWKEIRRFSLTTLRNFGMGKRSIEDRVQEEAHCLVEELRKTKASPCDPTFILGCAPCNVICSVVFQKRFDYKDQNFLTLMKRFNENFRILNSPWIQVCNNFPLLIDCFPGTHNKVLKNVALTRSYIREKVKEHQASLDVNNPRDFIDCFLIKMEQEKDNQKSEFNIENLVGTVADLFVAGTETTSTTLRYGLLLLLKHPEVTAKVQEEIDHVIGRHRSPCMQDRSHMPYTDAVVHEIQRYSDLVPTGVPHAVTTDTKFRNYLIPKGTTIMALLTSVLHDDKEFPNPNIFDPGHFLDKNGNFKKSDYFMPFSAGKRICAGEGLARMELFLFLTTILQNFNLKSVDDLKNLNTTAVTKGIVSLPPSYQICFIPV

[17] = molecular target: Cytochrome P450 2C19 (Homo sapiens, UniProt P33261); assay: Inhibition of human recombinant CYP2C19 after 20 to 50 mins by high-throughput fluorescence assay; assay type: ADME; conditions: recombinant enzyme
[18] = molecular target: Cytochrome P450 2C9 (Homo sapiens, UniProt P11712); assay: Inhibition of human recombinant CYP2C9 after 20 to 50 mins by high-throughput fluorescence assay; assay type: ADME; conditions: recombinant enzyme

Sequence of Sodium channel protein type 5 subunit alpha (Q14524 whole entry): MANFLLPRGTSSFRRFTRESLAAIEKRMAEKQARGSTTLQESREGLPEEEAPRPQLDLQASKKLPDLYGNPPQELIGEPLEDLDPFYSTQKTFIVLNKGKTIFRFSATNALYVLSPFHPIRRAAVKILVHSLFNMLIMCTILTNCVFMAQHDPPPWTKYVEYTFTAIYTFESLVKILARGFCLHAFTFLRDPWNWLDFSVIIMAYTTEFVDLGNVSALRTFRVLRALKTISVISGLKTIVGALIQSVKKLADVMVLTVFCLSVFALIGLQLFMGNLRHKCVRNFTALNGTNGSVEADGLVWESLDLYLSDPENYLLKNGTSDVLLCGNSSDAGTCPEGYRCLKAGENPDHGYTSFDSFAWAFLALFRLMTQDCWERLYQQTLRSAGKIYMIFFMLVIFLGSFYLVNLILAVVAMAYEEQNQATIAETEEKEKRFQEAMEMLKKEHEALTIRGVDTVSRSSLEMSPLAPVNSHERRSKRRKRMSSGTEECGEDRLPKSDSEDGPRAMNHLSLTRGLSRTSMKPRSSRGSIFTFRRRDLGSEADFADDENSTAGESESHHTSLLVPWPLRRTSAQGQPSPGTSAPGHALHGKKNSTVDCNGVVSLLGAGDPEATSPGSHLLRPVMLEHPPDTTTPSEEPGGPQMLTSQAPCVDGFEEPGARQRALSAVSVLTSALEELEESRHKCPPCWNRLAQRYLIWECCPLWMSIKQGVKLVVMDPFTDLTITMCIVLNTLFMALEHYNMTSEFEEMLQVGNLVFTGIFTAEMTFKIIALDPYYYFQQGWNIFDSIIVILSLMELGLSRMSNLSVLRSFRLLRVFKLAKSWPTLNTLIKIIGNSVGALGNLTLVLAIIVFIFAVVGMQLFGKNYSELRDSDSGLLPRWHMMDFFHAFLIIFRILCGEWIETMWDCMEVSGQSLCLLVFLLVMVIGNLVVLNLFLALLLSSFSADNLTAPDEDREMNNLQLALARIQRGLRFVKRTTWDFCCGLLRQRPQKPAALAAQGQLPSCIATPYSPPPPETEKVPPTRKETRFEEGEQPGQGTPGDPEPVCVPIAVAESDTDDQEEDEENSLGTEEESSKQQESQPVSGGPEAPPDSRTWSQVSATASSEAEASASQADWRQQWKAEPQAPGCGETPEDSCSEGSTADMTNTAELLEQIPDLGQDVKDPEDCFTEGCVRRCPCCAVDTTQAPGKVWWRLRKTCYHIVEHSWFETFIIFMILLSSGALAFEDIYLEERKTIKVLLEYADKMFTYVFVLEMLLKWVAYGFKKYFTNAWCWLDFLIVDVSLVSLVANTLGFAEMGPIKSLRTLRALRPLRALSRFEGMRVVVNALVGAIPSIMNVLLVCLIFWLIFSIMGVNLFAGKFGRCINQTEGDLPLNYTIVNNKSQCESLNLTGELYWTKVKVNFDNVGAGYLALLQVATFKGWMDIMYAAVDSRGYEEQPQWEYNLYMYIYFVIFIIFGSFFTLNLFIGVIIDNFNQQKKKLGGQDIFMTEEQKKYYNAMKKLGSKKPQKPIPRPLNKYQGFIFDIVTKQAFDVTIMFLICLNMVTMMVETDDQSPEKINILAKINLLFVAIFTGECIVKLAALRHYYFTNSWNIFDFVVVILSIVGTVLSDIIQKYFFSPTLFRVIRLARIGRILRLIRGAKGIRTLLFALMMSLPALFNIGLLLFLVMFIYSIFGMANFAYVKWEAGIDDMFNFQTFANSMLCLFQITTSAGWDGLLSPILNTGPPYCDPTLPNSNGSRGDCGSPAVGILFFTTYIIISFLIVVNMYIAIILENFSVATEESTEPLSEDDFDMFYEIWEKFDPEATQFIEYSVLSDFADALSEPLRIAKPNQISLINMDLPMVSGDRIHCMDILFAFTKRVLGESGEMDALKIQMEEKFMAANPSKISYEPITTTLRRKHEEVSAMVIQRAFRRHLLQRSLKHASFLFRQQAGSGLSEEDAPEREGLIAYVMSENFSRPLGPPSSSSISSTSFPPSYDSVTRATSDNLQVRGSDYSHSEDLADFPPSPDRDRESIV
Sequence of Cytochrome P450 2D6 (P10635 whole entry): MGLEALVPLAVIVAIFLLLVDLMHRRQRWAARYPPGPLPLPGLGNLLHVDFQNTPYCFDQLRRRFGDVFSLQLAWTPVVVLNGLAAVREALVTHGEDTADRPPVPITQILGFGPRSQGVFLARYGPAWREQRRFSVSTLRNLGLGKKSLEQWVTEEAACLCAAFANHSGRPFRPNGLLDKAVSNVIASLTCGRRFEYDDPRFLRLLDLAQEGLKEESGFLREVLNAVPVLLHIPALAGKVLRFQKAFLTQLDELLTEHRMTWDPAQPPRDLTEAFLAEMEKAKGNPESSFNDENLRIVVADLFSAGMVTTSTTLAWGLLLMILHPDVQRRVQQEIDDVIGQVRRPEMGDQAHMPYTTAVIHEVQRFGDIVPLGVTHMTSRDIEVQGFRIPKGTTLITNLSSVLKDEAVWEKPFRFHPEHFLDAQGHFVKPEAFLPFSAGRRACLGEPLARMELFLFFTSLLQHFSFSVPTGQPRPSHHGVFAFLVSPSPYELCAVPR
Sequence of Voltage-gated inwardly rectifying potassium channel KCNH2 (Q12809 whole entry): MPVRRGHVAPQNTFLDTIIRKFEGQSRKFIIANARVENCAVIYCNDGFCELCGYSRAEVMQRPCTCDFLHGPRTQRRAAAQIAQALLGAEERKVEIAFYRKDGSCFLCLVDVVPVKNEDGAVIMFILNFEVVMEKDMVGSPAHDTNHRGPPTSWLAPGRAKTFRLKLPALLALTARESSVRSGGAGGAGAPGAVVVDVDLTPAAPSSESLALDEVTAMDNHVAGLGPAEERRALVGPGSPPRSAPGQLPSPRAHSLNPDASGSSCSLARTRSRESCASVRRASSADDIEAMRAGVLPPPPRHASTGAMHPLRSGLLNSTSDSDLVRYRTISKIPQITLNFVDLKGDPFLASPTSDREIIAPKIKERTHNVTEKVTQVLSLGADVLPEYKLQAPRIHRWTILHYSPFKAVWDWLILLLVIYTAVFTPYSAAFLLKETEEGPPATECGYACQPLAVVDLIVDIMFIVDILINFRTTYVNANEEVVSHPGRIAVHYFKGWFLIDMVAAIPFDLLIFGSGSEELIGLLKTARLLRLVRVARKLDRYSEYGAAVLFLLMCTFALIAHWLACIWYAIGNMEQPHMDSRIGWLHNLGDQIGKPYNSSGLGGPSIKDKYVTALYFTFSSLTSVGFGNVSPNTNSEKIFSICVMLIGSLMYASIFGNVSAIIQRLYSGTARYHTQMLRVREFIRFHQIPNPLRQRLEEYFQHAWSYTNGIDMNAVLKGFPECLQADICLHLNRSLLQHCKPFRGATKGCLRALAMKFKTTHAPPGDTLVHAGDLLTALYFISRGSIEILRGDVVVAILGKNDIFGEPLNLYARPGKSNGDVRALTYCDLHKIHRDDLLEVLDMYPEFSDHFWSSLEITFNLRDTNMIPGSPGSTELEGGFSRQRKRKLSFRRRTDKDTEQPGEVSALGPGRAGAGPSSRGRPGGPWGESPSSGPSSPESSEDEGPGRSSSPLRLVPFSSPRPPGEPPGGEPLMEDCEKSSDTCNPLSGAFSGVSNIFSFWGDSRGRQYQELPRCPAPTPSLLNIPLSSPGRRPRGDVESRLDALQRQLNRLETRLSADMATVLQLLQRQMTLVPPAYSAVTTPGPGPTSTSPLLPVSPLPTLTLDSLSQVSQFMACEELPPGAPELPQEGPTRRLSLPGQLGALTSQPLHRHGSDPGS
Sequence of Cytochrome P450 2C19 (P33261 whole entry): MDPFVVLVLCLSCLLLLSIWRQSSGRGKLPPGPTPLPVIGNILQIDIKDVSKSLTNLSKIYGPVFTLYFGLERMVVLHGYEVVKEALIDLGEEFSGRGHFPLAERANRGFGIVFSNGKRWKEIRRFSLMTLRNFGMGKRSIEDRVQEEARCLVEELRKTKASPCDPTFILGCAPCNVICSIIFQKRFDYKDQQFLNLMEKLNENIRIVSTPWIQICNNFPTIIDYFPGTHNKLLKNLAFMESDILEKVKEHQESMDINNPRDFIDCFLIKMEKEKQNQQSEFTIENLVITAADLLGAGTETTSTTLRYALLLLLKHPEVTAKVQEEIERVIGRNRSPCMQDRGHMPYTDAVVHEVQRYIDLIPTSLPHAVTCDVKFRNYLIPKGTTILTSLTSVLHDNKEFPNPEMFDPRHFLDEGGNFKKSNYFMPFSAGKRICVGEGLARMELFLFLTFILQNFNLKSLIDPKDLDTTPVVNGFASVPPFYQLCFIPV
Sequence of Cytochrome P450 3A4 (P08684 whole entry): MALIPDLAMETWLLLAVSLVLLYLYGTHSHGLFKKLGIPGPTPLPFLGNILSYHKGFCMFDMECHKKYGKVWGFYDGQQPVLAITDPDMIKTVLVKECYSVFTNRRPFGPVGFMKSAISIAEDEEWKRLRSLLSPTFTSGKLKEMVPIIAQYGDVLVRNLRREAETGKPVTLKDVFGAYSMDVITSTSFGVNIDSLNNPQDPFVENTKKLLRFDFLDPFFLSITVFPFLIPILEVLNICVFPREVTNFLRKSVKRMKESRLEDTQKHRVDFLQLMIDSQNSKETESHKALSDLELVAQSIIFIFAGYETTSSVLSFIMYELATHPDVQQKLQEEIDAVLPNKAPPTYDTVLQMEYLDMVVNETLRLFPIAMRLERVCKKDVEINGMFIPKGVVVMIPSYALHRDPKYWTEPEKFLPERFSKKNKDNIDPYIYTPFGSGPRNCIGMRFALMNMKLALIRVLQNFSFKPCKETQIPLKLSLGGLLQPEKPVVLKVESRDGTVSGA

`CC1c2ccc(CN(C)C)cc2CCN1C(=O)c1cc2cc(Br)ncc2n1C` (racemic) gave an IC50 [1] of 500 nM and a logD [2] of 2.2.
With `C#Cc1cc2cc(C(=O)N3CCc4cc(CN(C)C)ccc4C3)n(C)c2cn1` the IC50 [1] was 6000 nM and the logD [2] was 1.2.
With `CC1Cc2cc(CN(C)C)ccc2CN1C(=O)c1cc2cc(Br)ncc2n1C` (racemic) the IC50 [1] was 710 nM and the logD [2] was 2.1.
For `CC1CN(C(=O)c2cc3cc(Br)ncc3n2C)Cc2ccc(CN(C)C)cc21` (racemic), the IC50 [1] was 110 nM and the logD [2] was 2.1.
With `CN(C)Cc1ccc2c(c1)CCN(C(=O)c1cc3cc(Cl)ccc3n1C)C2` the hepatocyte CLint [3] was 40 µL/min/1e6 cells, the microsomal CLint [4] was 156 µL/min/mg and the IC50 [5] was 90 nM. It also gave an IC50 [1] of 70 nM, an IC50 [6] of 80 nM and a solubility at 18 h [7] of 62 µM (≈ 23.7 µg/mL). For the same compound, the IC50 [8] was 10300 nM, the IC50 [9] was 10500 nM and the IC50 [10] was 70 nM. It also gave an IC50 [11] of 4900 nM, an IC50 [12] of 2900 nM and a Papp A→B [13] of 7.8 ×10⁻⁶ cm/s. For the same compound, the logD [2] was 3.
Work on `CN(C)Cc1ccc2c(c1)CCN(C(=O)c1cc3cc(C(F)(F)F)ncc3n1C)C2` yielded an IC50 [1] of 3300 nM and a logD [2] of 1.8.
In the case of `CN(C)Cc1ccc2c(c1)CCN(C(=O)c1cc3cc(I)ncc3n1C)C2`, the IC50 [1] is reported as 130 nM and the logD [2] is reported as 2.
For `Cc1cc2cc(C(=O)N3CCc4cc(CN(C)C)ccc4C3)n(C)c2cn1`, the IC50 [1] was 18900 nM and the logD [2] was 1.3.
In the case of `CN(C)Cc1ccc2c(c1)CCN(C(=O)c1cc3cc(Br)ncc3n1C)C2`, the “inhibition (INH)” value [14] is reported as “Not Active”, the hepatocyte CLint [3] is reported as 5.3 µL/min/1e6 cells and the “inhibition (INH)” value [15] is reported as “Not Active”. The microsomal CLint [4] was 16 µL/min/mg, the IC50 [5] was 330 nM and the IC50 [1] was 240 nM. The “inhibition (INH)” value [16] was “Not Active”, the IC50 [6] was 100 nM and the solubility at 18 h [7] was over 1000 µM. It also gave an IC50 [8] of over 33000 nM, an IC50 [9] of over 33000 nM and an IC50 [10] of 280 nM. The “inhibition (INH)” value [17] was “Not Active”, the “inhibition (INH)” value [18] was “Not Active” and the IC50 [12] was over 20000 nM. It also gave a Papp A→B [13] of 13.2 ×10⁻⁶ cm/s and a logD [2] of 1.7.
Compound `CN(C)Cc1ccc2c(c1)CCN(C(=O)c1cc3cc(-c4ccccc4)ncc3n1C)C2` has an IC50 [1] of over 41000 nM and a logD [2] of 3.
With `CN(C)Cc1ccc2c(c1)CCN(C(=O)c1cc3cc(Cl)ncc3n1C)C2` the IC50 [1] was 570 nM and the logD [2] was 1.5.
`CN(C)Cc1ccc2c(c1)CCN(C(=O)c1cc3ccncc3n1C)C2` showed an IC50 [1] of 2900 nM and a logD [2] of 0.9.
